Measured values taken from ChEMBL document CHEMBL3763086, “Salicylanilide N-monosubstituted carbamates: Synthesis and in vitro antimicrobial activity” (2016).

Assays:
Format in all cases: functional
Nakaseomyces glabratus [1] = test: Antifungal activity against Candida glabrata 20/I after 48 hrs by microbroth dilution method
Staphylococcus aureus [2] = test: Antibacterial activity against Staphylococcus aureus CCM 4516/08 after 48 hrs by microbroth dilution method; settings: CCM 4516/08, 48 h
Procedure, shortened: (§1)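 Microdilution broth method modified after M07-A07 in Mueller-Hinton broth adjusted to pH 7.4 (±0.2). Inoculum prepared in sterile water to 0.5 McFarland (1.5 × 10^8 CFU/mL). MIC taken as growth reduction versus control (IC95 per table header), read visually and spectrophotometrically at 540 nm after 24 and 48 h incubation in the dark.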

Nakaseomyces glabratus [3] = test: Antifungal activity against Candida glabrata 20/I after 24 hrs by microbroth dilution method
Enterococcus sp. [4] = test: Antibacterial activity against Enterococcus sp. J 14365/08 after 48 hrs by microbroth dilution method; settings: J 14365/08, 48 h
Procedure, shortened: (§2)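 Microbroth dilution modified per M07-A07 in Mueller-Hinton broth, pH 7.4 (±0.2). Inoculum in sterile water adjusted to 0.5 McFarland. MIC taken as growth reduction of at least 90% (IC90) versus control, read visually and at 540 nm after 24 and 48 h incubation in the dark.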

Klebsiella pneumoniae [5] = test: Antibacterial activity against Klebsiella pneumoniae D 11750/08 after 48 hrs by microbroth dilution method; settings: D 11750/08, 48 h; procedure, shortened: as §2
Klebsiella pneumoniae [6] = test: Antibacterial activity against ESBL-positive Klebsiella pneumoniae J 14368/08 after 24 hrs by microbroth dilution method; settings: J 14368/08, 24 h; procedure, shortened: as §2
Candida albicans [7] = test: Antifungal activity against Candida albicans ATCC 44859 after 48 hrs by microbroth dilution method; settings: ATCC 44859, 48 h
[8] = tested on: Staphylococcus epidermidis; test: Antibacterial activity against Staphylococcus epidermidis H 6966/08 after 48 hrs by microbroth dilution method; settings: H 6966/08, 48 h; procedure, shortened: as §2
Staphylococcus aureus [9] = test: Antibacterial activity against methicillin-resistant Staphylococcus aureus H 5996/08 after 48 hrs by microbroth dilution method; settings: H 5996/08, 48 h; procedure, shortened: as §1
Candida albicans [10] = test: Antifungal activity against Candida albicans ATCC 44859 after 24 hrs by microbroth dilution method; settings: ATCC 44859, 24 h
Candida tropicalis [11] = test: Antifungal activity against Candida tropicalis 156 after 48 hrs by microbroth dilution method; settings: Candida tropicalis, 156, 48 h
Trichosporon asahii [12] = test: Antifungal activity against Trichosporon asahii 1188 after 24 hrs by microbroth dilution method; settings: Trichosporon asahii, 1188, 24 h
Pichia kudriavzevii [13] = test: Antifungal activity against Candida krusei E28 after 48 hrs by microbroth dilution method; settings: E28, 48 h
Staphylococcus aureus [14] = test: Antibacterial activity against Staphylococcus aureus CCM 4516/08 after 24 hrs by microbroth dilution method; settings: CCM 4516/08, 24 h; procedure, shortened: as §2
Pichia kudriavzevii [15] = test: Antifungal activity against Candida krusei E28 after 24 hrs by microbroth dilution method; settings: E28, 24 h
[16] = tested on: Trichophyton mentagrophytes; test: Antifungal activity against Trichophyton mentagrophytes 445 after 72 hrs by microbroth dilution method; settings: Trichophyton mentagrophytes, 445, 72 h
Klebsiella pneumoniae [17] = test: Antibacterial activity against Klebsiella pneumoniae D 11750/08 after 24 hrs by microbroth dilution method; settings: D 11750/08, 24 h; procedure, shortened: as §2
Staphylococcus aureus [18] = test: Antibacterial activity against methicillin-resistant Staphylococcus aureus H 5996/08 after 24 hrs by microbroth dilution method; settings: H 5996/08, 24 h; procedure, shortened: as §1
Candida tropicalis [19] = test: Antifungal activity against Candida tropicalis 156 after 24 hrs by microbroth dilution method; settings: Candida tropicalis, 156, 24 h
Klebsiella pneumoniae [20] = test: Antibacterial activity against ESBL-positive Klebsiella pneumoniae J 14368/08 after 48 hrs by microbroth dilution method; settings: J 14368/08, 48 h; procedure, shortened: as §2
Enterococcus sp. [21] = test: Antibacterial activity against Enterococcus sp. J 14365/08 after 24 hrs by microbroth dilution method; settings: J 14365/08, 24 h; procedure, shortened: as §2
Trichosporon asahii [22] = test: Antifungal activity against Trichosporon asahii 1188 after 48 hrs by microbroth dilution method; settings: Trichosporon asahii, 1188, 48 h
[23] = tested on: Staphylococcus epidermidis; test: Antibacterial activity against Staphylococcus epidermidis H 6966/08 after 24 hrs by microbroth dilution method; settings: H 6966/08, 24 h; procedure, shortened: as §2
Lichtheimia corymbifera [24] = test: Antifungal activity against Absidia corymbifera 272 after 48 hrs by microbroth dilution method; settings: Lichtheimia corymbifera, 272, 48 h
Lichtheimia corymbifera [25] = test: Antifungal activity against Absidia corymbifera 272 after 24 hrs by microbroth dilution method; settings: Lichtheimia corymbifera, 272, 24 h
Escherichia coli [26] = test: Antibacterial activity against Escherichia coli CCM 4517 after 48 hrs by microbroth dilution method; settings: CCM 4517, 48 h; procedure, shortened: as §2
Escherichia coli [27] = test: Antibacterial activity against Escherichia coli CCM 4517 after 24 hrs by microbroth dilution method; settings: CCM 4517, 24 h; procedure, shortened: as §2
[28] = tested on: Trichophyton mentagrophytes; test: Antifungal activity against Trichophyton mentagrophytes 445 after 120 hrs by microbroth dilution method; settings: Trichophyton mentagrophytes, 445, 120 h

Measured: MIC

O=C(NC1CCCCC1)Oc1ccc(Cl)cc1C(=O)Nc1ccc(Cl)cc1
1.95 µM: Staphylococcus aureus [14]
3.9 µM: Staphylococcus aureus [18]
7.81 µM: Staphylococcus aureus [2] | [16] | [28]
0.98 µM: [8] | [23]
125 µM: Trichosporon asahii [12] | Pichia kudriavzevii [13] | Pichia kudriavzevii [15] | Trichosporon asahii [22] | Lichtheimia corymbifera [24] | Lichtheimia corymbifera [25]
15.6 µM: Staphylococcus aureus [9]
> 125 µM: all other assays above

O=C(Nc1ccccc1)Oc1ccccc1C(=O)Nc1ccccc1
500 µM: Staphylococcus aureus [2] | [8] | Staphylococcus aureus [9] | Staphylococcus aureus [14] | Staphylococcus aureus [18] | [23]
125 µM: [16] | [28]
> 500 µM: all other assays above

O=C(NC12CC3CC(CC(C3)C1)C2)Oc1ccc(Cl)cc1C(=O)Nc1ccc(Cl)cc1
62.5 µM: Klebsiella pneumoniae [6] | Klebsiella pneumoniae [20]
31.2 µM: Staphylococcus aureus [9] | Trichosporon asahii [12] | Trichosporon asahii [22]
3.9 µM: [8] | Staphylococcus aureus [14] | [16] | Staphylococcus aureus [18] | [23] | [28]
125 µM: Pichia kudriavzevii [13] | Pichia kudriavzevii [15]
250 µM: Enterococcus sp. [4] | Candida tropicalis [11] | Candida tropicalis [19] | Enterococcus sp. [21]
15.6 µM: Staphylococcus aureus [2]
> 250 µM: all other assays above

O=C(NC1CCCCC1)Oc1ccc(Cl)cc1C(=O)Nc1ccc(F)cc1
7.81 µM: [8] | [23]
62.5 µM: Klebsiella pneumoniae [6] | Trichosporon asahii [12] | Klebsiella pneumoniae [20]
1.95 µM: [16] | [28]
31.2 µM: Staphylococcus aureus [9] | Staphylococcus aureus [18]
15.6 µM: Staphylococcus aureus [2] | Staphylococcus aureus [14]
125 µM: Nakaseomyces glabratus [3] | Lichtheimia corymbifera [25]
> 125 µM: all other assays above

O=C(NCc1ccccc1)Oc1ccccc1C(=O)Nc1ccccc1
250 µM: Nakaseomyces glabratus [1] | Staphylococcus aureus [2] | Nakaseomyces glabratus [3] | Staphylococcus aureus [14]
500 µM: [8] | Staphylococcus aureus [9] | Staphylococcus aureus [18] | [23]
15.6 µM: [16] | [28]
125 µM: Candida albicans [7] | Candida albicans [10] | Candida tropicalis [11] | Trichosporon asahii [12] | Pichia kudriavzevii [13] | Pichia kudriavzevii [15] | Candida tropicalis [19] | Trichosporon asahii [22]
> 500 µM: all other assays above

O=C(NCc1ccccc1)Oc1ccc(Cl)cc1C(=O)Nc1ccc(F)cc1
125 µM: Nakaseomyces glabratus [3] | Trichosporon asahii [12]
> 250 µM: Nakaseomyces glabratus [1] | Candida albicans [7] | Candida tropicalis [11] | Pichia kudriavzevii [13] | Candida tropicalis [19] | Trichosporon asahii [22] | Lichtheimia corymbifera [24]
31.2 µM: Staphylococcus aureus [9]
15.6 µM: Staphylococcus aureus [2] | [8] | Staphylococcus aureus [14] | Staphylococcus aureus [18] | [23]
250 µM: Candida albicans [10] | Pichia kudriavzevii [15] | [16] | Lichtheimia corymbifera [25] | [28]
> 500 µM: all other assays above
